Laboratory results as given in ChEMBL document CHEMBL1136847, “Syntheses and potential anti-prostate cancer activities of ionone-based chalcones” (Bioorg Med Chem Lett, 2009).
Where a chain is given by its changes, count along the chain named. pIC50: −log10 of the molar value.

Assays:
[1] = tested on: Androgen receptor (Homo sapiens), P10275 [T878A]; assay: Antagonist activity at androgen receptor T877A mutant in human PC3 cells transiently transfected with pCMV-MMTV-Luc assessed as suppression of DHT-induced receptor transactivation; assay type: functional, cell-based; settings: PC-3
Method in brief: (§1)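 PC-3 cells seeded 24 h before co-transfection with MMTV-luciferase reporter (100 ng), the wild-type, T877A, W741C or H874Y AR plasmid (10 ng) and Renilla null luciferase (10 ng) using Lipofectamine 2000. Medium switched after 5 h to phenol red-free RPMI 1640 with 10% charcoal-stripped FBS. After 16 h, 0.1 nM DHT ± compound (0.1, 1.0 µM) for 24 h. Dual-luciferase read-out, Renilla-standardized, normalized to DHT alone (100%).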

[2] = tested on: CWR22R; assay: Cytotoxicity against human 22Rv1 cells with H874Y AR mutant after 72 hrs by MTT assay; assay type: functional, cell-based; settings: 22Rv1, 72 h
Method in brief: (§2)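 Cells seeded at 6000–7000 per well in RPMI 1640 with 10% FBS, penicillin and streptomycin, left overnight, then exposed to a range of concentrations from DMSO stock (final DMSO 0.5%) for 72 h. MTT added for a further 2 h and formazan from viable cells read. IC50 taken from survival curves, 50% inhibition relative to 0.5% DMSO control; top concentration 150 µM.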

[3] = Cytotoxicity against androgen-independent human C4-2B cells with T877A mutant after 72 hrs by MTT assay; assay type: functional, cell-based; settings: LNCaP C4-2B; method in brief: as §2
[4] = Cytotoxicity against androgen-dependent human MDA PCa 2b cells with T877A/L701H AR mutant after 72 hrs by MTT assay; assay type: functional, cell-based
Method in brief: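 Seeded at 6000–7000 cells per well in BRFF-HPC1 medium with 20% FBS, incubated overnight, then treated with serial concentrations diluted from DMSO stock (final DMSO 0.5%) for 72 h. Viability by MTT, 2 h with reagent, formazan measured. IC50 from survival curves as 50% inhibition versus 0.5% DMSO vehicle; maximum concentration tested 150 µM.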

[5] = Cytotoxicity against human RWPE1 cells after 72 hrs by MTT assay; assay type: cell-based; settings: RWPE-1, 72 h
Method in brief: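 Non-tumorigenic prostate epithelial line plated at 6000–7000 cells per well in keratinocyte serum-free medium with 0.05 mg/mL bovine pituitary extract and 5 ng/mL EGF; overnight attachment, then compounds at various concentrations in 0.5% final DMSO for 72 h. MTT 2 h, formazan read; IC50 from survival curves versus DMSO control.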

[6] = molecular target: T1, Androgen receptor (Homo sapiens) (UniProt P10275); assay: Antagonist activity at wild type androgen receptor in human PC3 cells transiently transfected with pCMV-MMTV-Luc assessed as suppression of DHT-induced receptor transactivation; assay type: functional, cell-based; settings: PC-3; method in brief: as §1
T1 sequence (whole entry): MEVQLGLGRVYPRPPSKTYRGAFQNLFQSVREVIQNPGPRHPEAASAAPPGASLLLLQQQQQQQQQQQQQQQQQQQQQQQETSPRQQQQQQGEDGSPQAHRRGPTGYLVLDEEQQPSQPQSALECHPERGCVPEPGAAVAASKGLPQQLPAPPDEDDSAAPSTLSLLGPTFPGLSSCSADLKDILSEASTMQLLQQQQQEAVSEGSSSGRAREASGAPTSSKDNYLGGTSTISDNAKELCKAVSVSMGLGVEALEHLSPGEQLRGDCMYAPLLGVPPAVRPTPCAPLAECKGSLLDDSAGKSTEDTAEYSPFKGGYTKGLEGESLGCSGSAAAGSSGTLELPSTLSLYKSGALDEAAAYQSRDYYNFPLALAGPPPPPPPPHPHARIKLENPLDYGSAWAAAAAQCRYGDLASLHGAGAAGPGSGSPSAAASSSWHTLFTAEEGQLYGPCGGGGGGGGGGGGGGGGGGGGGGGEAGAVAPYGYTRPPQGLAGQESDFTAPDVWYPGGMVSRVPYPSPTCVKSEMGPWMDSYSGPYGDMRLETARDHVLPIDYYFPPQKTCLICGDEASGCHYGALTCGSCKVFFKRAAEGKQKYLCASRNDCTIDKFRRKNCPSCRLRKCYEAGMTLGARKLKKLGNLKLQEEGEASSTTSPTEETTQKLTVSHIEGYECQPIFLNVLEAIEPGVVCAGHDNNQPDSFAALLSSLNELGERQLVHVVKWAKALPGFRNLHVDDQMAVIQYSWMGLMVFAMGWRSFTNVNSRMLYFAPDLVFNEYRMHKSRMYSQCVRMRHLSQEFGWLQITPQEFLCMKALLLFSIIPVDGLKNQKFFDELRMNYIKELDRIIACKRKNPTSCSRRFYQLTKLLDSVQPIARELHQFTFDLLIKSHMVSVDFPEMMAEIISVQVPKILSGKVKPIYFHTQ

[7] = tested on: T2, Androgen receptor (Homo sapiens), P10275 [W742C]; assay: Antagonist activity at androgen receptor W741C mutant in human PC3 cells transiently transfected with pCMV-MMTV-Luc assessed as suppression of DHT-induced receptor transactivation; assay type: functional, cell-based; settings: PC-3; method in brief: as §1
T2 sequence (whole entry): T1 sequence (whole entry) with W742C

Androgen receptor (Homo sapiens), P10275 [T878A], sequence (P10275 whole entry T878A): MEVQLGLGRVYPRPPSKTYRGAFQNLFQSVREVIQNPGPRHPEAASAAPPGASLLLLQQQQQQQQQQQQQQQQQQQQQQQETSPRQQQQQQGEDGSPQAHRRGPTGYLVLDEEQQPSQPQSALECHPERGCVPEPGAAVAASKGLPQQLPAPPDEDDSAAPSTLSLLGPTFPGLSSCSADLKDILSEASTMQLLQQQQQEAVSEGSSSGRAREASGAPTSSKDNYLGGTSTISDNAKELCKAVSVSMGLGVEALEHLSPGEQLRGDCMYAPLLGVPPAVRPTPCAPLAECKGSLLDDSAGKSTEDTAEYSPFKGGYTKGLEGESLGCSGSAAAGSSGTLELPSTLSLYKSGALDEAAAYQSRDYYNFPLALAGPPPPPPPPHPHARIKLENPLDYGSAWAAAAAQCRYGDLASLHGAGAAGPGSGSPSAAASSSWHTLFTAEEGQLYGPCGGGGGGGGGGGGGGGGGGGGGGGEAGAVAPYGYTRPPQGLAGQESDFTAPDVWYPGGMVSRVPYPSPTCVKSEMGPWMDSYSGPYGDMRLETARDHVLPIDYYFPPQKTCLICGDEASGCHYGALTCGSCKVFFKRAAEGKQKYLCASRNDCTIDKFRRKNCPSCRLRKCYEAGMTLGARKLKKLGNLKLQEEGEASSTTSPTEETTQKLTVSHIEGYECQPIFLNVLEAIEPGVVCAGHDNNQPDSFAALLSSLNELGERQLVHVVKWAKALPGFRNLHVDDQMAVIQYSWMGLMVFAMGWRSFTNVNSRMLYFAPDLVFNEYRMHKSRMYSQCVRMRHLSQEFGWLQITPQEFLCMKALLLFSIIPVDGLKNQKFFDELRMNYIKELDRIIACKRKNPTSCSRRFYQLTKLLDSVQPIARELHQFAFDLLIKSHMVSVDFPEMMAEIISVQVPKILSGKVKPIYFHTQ

CC1=C(/C=C/C(=O)/C=C/c2cccc(C(F)(F)F)c2)C(C)(C)CCC1O (configuration not stated)
Activity [1]: Dose-dependent effect | pIC50 [2]: 5.77 | pIC50 [3]: 5.85 | pIC50 [4]: 5.59 | pIC50 [5]: 6.14 | Activity [6]: Dose-dependent effect | Activity [7]: Dose-dependent effect
